# Activity calls are given as the source filed them. The calls are words filed in the database; no cut-off is given here.
# How the values were obtained:
# Pseudomonas aeruginosa [1] = assay: Antimicrobial activity against Pseudomonas aeruginosa KCTC 1637 incubated for 18 to 20 hrs by broth microdilution assay; assay type: functional; details: read-out: MIC100
# How it was run: (§1)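 Broth microdilution in 1% peptone. Inoculum was 2 × 10⁶ CFU/mL mixed 1:1 with serial 2-fold peptide dilutions and incubated 18–20 h at 37 °C. Growth was read as absorbance at 600 nm; MIC is the lowest peptide concentration giving 100% growth inhibition.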
# Staphylococcus aureus [2] = assay: Induction of cytoplasmic membrane depolarization in Staphylococcus aureus KCTC 1621 assessed as loss of membrane potential after 1 hr by DiSC3(5) dye based fluorescence assay; assay type: functional
# Escherichia coli [3] = assay: Antimicrobial activity against Escherichia coli KCTC 1682 in presence of NaCl; assay type: functional
# How it was run: (§2)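 MIC in LB medium with added 150 mM NaCl, 1 mM MgCl₂ or 2.5 mM CaCl₂. Inoculum of 2 × 10⁶ CFU/mL with peptide. Otherwise as the broth microdilution MIC assay; MIC is the lowest concentration giving 100% growth inhibition.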
# NIH3T3 = assay: Cytotoxicity against mouse NIH/3T3 cells up to 64 ug/mL after 2 days by MTT assay; assay type: cell-based; details: nih3t3, 48 h
# How it was run: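 Cells in DMEM with 10% FBS seeded at 2×10^4 cells/well and incubated 24 h at 37 °C, 5% CO₂. Serial 2-fold peptide dilutions were added for 2 days, then MTT for 4 h. Formazan was dissolved in 20% SDS/0.01 M HCl and read at 570 nm. Survival is expressed as a percentage of untreated cells.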
# Staphylococcus aureus [4] = assay: Potency index, ratio of melittin MIC100 to compound MIC100 for methicillin resistant Staphylococcus aureus CCARM 3090; assay type: functional
# Enterococcus faecium [5] = assay: Antibacterial activity against vancomycin-resistant Enterococcus faecium ATCC 51559 after 18 to 20 hrs by broth microdilution assay; assay type: functional; details: read-out: MIC100
# How it was run: (§3)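 Broth microdilution in 1% peptone: bacteria at 2 × 10⁶ CFU/mL mixed 1:1 with serial 2-fold peptide dilutions, 18-20 h at 37 °C; growth read as absorbance at 600 nm. MIC taken as lowest concentration giving 100% growth inhibition.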
# Staphylococcus aureus [6] = assay: Antimicrobial activity against Staphylococcus aureus KCTC 1621 incubated for 18 to 20 hrs by broth microdilution assay; assay type: functional; details: read-out: MIC100; how it was run: as §1
# Staphylococcus aureus [7] = assay: Antimicrobial activity against Staphylococcus aureus KCTC 1621 in presence of MgCl2; assay type: functional
# How it was run: (§4)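 MIC by microdilution with 2 × 10⁶ CFU/ml S. aureus KCTC 1621 in LB medium supplemented with physiological salt: 150 mM NaCl, 1 mM MgCl₂ or 2.5 mM CaCl₂; growth inhibition endpoint as in the standard MIC assay.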
# Staphylococcus aureus [8] = assay: Antibacterial activity against methicillin resistant Staphylococcus aureus CCARM 3089 after 18 to 20 hrs by broth microdilution assay; assay type: functional; details: read-out: MIC100; how it was run: as §3
# [9] = Therapeutic index, ratio of MHC for sheep RBC to geometric mean of MICs for four bacterial strains
# Escherichia coli [10] = assay: Antimicrobial activity against Escherichia coli KCTC 1682 in presence of MgCl2; assay type: functional; how it was run: as §2
# Staphylococcus aureus [11] = assay: Antibacterial activity against methicillin resistant Staphylococcus aureus CCARM 3095 after 18 to 20 hrs by broth microdilution assay; assay type: functional; details: read-out: MIC100; how it was run: as §3
# Escherichia coli [12] = assay: Antimicrobial activity against Escherichia coli KCTC 1682 in presence of CaCl2; assay type: functional; how it was run: as §2
# Staphylococcus aureus [13] = assay: Antimicrobial activity against Staphylococcus aureus KCTC 1621 in presence of NaCl; assay type: functional; how it was run: as §4
# [14] = Therapeutic index, ratio of MHC for sheep RBC to geometric mean of MICs for four bacterial strains; remark: listed apart in the source
# Pseudomonas aeruginosa [15] = assay: Antibiofilm activity against multidrug-resistant Pseudomonas aeruginosa CCARM 2095 after 24 hrs by crystal violet staining based method; assay type: functional; details: CCARM 2095, 24 h
# How it was run: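 MDRPA 2095 (1×10^6 cfu/mL) in MHB with 0.2% glucose, 24 h at 37 °C with or without peptide (2-fold dilutions, 1-64 µg/mL), six wells each. Wells washed with PBS, methanol-fixed, stained with 0.1% crystal violet 5 min, stain resolubilized in 95% ethanol, absorbance at 600 nm.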
# RAW264.7 [16] = assay: Antiinflammatory activity in mouse RAW264.7 cells assessed as inhibition of LPS-induced TNF-alpha production at 32 ug/mL preincubated with cells followed by LPS addition measured after 6 hrs by ELISA; assay type: functional
# How it was run: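 RAW264.7 cells seeded at 5 × 10⁴ cells/well, left overnight, then given peptide at 37 °C. Unbound peptide was washed off with PBS (five washes) before LPS (20 ng/mL) was added for 6 h at 37 °C. TNF-α in the samples was measured by mouse ELISA. Mean ± SEM of technical triplicates, one-way ANOVA with Bonferroni post-test.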
# RAW264.7 [17] = assay: Antiinflammatory activity in mouse RAW264.7 cells assessed as inhibition of LPS-induced nitric oxide production at 16 ug/mL after 24 hrs by Griess method; assay type: functional; details: RAW264.7, 24 h
# How it was run: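 RAW264.7 macrophages (5×10^5 cells/mL) stimulated with LPS (20 ng/mL), with or without peptide, for 24 h. Supernatants were mixed 1:1 with Griess reagent (1% sulfanilamide, 0.1% naphthylethylenediamine, 2% phosphoric acid) for 10 min at room temperature, read at 540 nm, and quantified against an NaNO₂ standard curve. Mean ± SEM of technical triplicates, ANOVA with Bonferroni post-test.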
# Staphylococcus aureus [18] = assay: Potency index, ratio of melittin MIC100 to compound MIC100 for methicillin resistant Staphylococcus aureus CCARM 3089; assay type: functional
# Enterococcus faecium [19] = assay: Potency index, ratio of melittin MIC100 to compound MIC100 for vancomycin-resistant Enterococcus faecium ATCC 51559; assay type: functional
# Pseudomonas aeruginosa [20] = assay: Potency index, ratio of melittin MIC100 to compound MIC100 for Pseudomonas aeruginosa KCTC 1637; assay type: functional
# Escherichia coli [21] = assay: Induction of inner membrane permeabilisation in Escherichia coli ML-35 assessed as ONPG hydrolysis up to 30 ug/ml by beta-galactosidase enzyme coupled spectrophotometric analysis; assay type: functional
# How it was run: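 E. coli ML-35 (constitutive cytoplasmic β-galactosidase, lactose permease-deficient) washed and resuspended to OD600 0.5 in 10 mM sodium phosphate pH 7.4, 100 mM NaCl, with 1.5 mM ONPG. o-Nitrophenol release tracked spectrophotometrically over time after peptide addition at various concentrations.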
# Escherichia coli [22] = assay: Antimicrobial activity against Escherichia coli KCTC 1682 incubated for 18 to 20 hrs by broth microdilution assay; assay type: functional; details: read-out: MIC100; how it was run: as §1
# Escherichia coli [23] = assay: Antimicrobial activity against Escherichia coli KCTC 1682 assessed as disruption of bacterial cell membrane at 2 times MIC after 1 hr by transmission electron microscopy; assay type: functional
# How it was run: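 Bacteria at 2×10^7 CFU/mL in LB, washed three times in PBS. Peptide in PBS was added to a final 2 × MIC and incubated 1 h at 37 °C. Pelleted cells were resuspended in PBS, applied to glow-discharged carbon-film grids, negatively stained with 1% uranyl acetate for 1 min, and imaged by TEM at 120 kV.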
structure (smiles),measurement,setting,value
N=C(N)NCCC[C@H](NC(=O)c1nn(CCc2cccc3ccccc23)cc1NC(=O)[C@H](CCCNC(=N)N)NC(=O)c1nn(CCc2cccc3ccccc23)cc1N)C(N)=O,MIC,Pseudomonas aeruginosa [1],8 µg/mL
same,Activity,Staphylococcus aureus [2],Active
same,MIC,Escherichia coli [3],32 µg/mL
same,Activity,NIH3T3,Non-Toxic
same,Ratio,Staphylococcus aureus [4],2 - 4
same,MIC,Enterococcus faecium [5],8 µg/mL
same,MIC,Staphylococcus aureus [6],4 µg/mL
same,MIC,Staphylococcus aureus [7],8 µg/mL
same,MIC,Staphylococcus aureus [8],8 µg/mL
same,TI,[9],53.9
same,MIC,Escherichia coli [10],32 µg/mL
same,MIC,Staphylococcus aureus [11],4 µg/mL
same,MIC,Escherichia coli [12],32 µg/mL
same,MIC,Staphylococcus aureus [13],4 µg/mL
same,TI,[14],53.9
same,IC90,Pseudomonas aeruginosa [15],16 µg/mL
same,inhibition at 32 µg/mL,RAW264.7 [16],> 50%
same,inhibition at 16 µg/mL,RAW264.7 [17],> 85%
same,Ratio,Staphylococcus aureus [18],2 - 4
same,Ratio,Enterococcus faecium [19],2
same,Ratio,Pseudomonas aeruginosa [20],4
same,Activity,Escherichia coli [21],Active
same,MIC,Escherichia coli [22],32 µg/mL
same,Activity,Escherichia coli [23],Active
